Source: ChEMBL document CHEMBL3259573, “Optimization of 2-(3-(arylalkyl amino carbonyl) phenyl)-3-(2-methoxyphenyl)-4-thiazolidinone derivatives as potent antitumor growth and metastasis agents” (Eur J Med Chem, 2014)
pIC50: −log10 of the molar value. Active and inactive are the calls of the source. The calls are words filed in the database; no cut-off is given here.

Key:
[1] = test system: MDA-MB-231; assay: Antiproliferative activity against human MDA-MB-231 cells after 48 hrs by sulforhodamine B assay; type: functional, cell-based; settings: MDA-MB-231, 48 h
In short: (§1)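 Cells kept in RPMI 1640 at 37 °C, 5% CO₂, and seeded 24 h before treatment, with DMSO as control. After 48 h, fixed with cold 50% TCA 1 h at 4 °C and stained with 0.4% SRB in 1% acetic acid for 10 min. Washed five times with 1% acetic acid, dye solubilized in 10 mM Tris base, OD read at 515 nm.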

[2] = test system: A549; assay: Antiproliferative activity against human A549 cells after 48 hrs by sulforhodamine B assay; type: functional, cell-based; settings: A549, 48 h; in short: as §1
[3] = test system: MDA-MB-231; assay: Cell cycle arrest in human MDA-MB-231 cells assessed as accumulation at G2/M phase at 1 uM by propidium iodide staining-based FACS analysis relative to control; type: functional
[4] = test system: Mus musculus; assay: Toxicity in nude mouse xenografted with luciferase-labeled human MDA-MB-231 cells assessed as change in body weight at 1 to 5 mg/kg/day, ip administered 1 week prior to tumor implantation measured after 21 days; type: organism-based; design: route intraperitoneal; settings: in vivo, 504 h
[5] = test system: Mus musculus; assay: Toxicity in nude mouse xenografted with human A549 cells assessed as change in body weight at 5 to 10 mg/kg/day, ip for 28 days; type: organism-based; design: route intraperitoneal; settings: in vivo, 672 h
[6] = test system: A549; assay: Antitumor activity against human A549 cells xenografted in nude mouse assessed as reduction in tumor weight at 5 to 10 mg/kg/day, ip for 28 days; type: functional, organism-based
[7] = test system: A549; assay: Induction of apoptosis in human A549 cells at 0.1 to 1 uM after 48 hrs by annexin V-FITC and propidium iodide staining-based flow cytometric analysis; type: functional, cell-based
In short: (§2)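 Treatment 48 h. Cells washed with cold PBS, resuspended in binding buffer, stained with Annexin V-FITC/PI 15 min. 10,000 stained cells per sample analyzed by flow cytometry.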

[8] = test system: MDA-MB-231; assay: Antimetastatic activity against human MDA-MB-231 cells assessed as inhibition of cell migration after 10 to 12 hrs by transwell assay; type: functional, cell-based
In short: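 MDA-MB-231 cells (5 × 10⁴) in serum-free medium placed in upper chamber, 10% FBS medium below; compound at fixed concentrations in both chambers. Migration approximately 10 h (legend says 12 h). Non-migrated cells swabbed off, migrated cells fixed in paraformaldehyde 1 h, stained 0.1% crystal violet, counted in 7–8 random fields. Three independent experiments, means with 95% confidence intervals.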

[9] = test system: A549; assay: Antitumor activity against human A549 cells xenografted in nude mouse assessed as reduction in tumor volume at 5 to 10 mg/kg/day, ip for 28 days; type: functional, organism-based
[10] = test system: MDA-MB-231; assay: Antimetastatic activity against luciferase-labeled human MDA-MB-231 cells xenografted in nude mouse assessed as reduction in photon flux in lungs at 5 mg/kg/day, ip administered 1 week prior to tumor implantation measured after 21 days by bioluminescence assay relative to control; type: functional; design: scale not given: the % may be the effect or the level left; settings: route intraperitoneal
In short: (§3)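 Nude mice randomized into 3 groups (n = 6) and given DMSO or compound at 1.0 or 5.0 mg/kg/day by intraperitoneal injection. Dosing started one week before tail-vein injection of 1 × 10⁶ firefly luciferase-expressing MDA-MB-231 cells in PBS and continued 21 days. Lung metastasis read by bioluminescence photon flux; survival by Kaplan–Meier analysis.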

[11] = test system: MDA-MB-231; assay: Induction of apoptosis in human MDA-MB-231 cells at 0.1 to 1 uM after 48 hrs by annexin V-FITC and propidium iodide staining-based flow cytometric analysis; type: functional, cell-based; in short: as §2
[12] = test system: A549; assay: Cell cycle arrest in human A549 cells assessed as accumulation at G2/M phase at 1 uM by propidium iodide staining-based FACS analysis relative to control; type: functional
[13] = test system: MDA-MB-231; assay: Antimetastatic activity against luciferase-labeled human MDA-MB-231 cells xenografted in nude mouse assessed as reduction in development of lung metastasis at 1 to 5 mg/kg/day, ip administered 1 week prior to tumor implantation measured after 21 days by bioluminescence assay; type: functional, organism-based; settings: TDE = time-dependent effect; in short: as §3
[14] = test system: MDA-MB-231; assay: Antimetastatic activity against luciferase-labeled human MDA-MB-231 cells xenografted in nude mouse assessed as increase in mouse survival at 1 to 5 mg/kg/day, ip administered 1 week prior to tumor implantation measured after 21 days; type: functional, organism-based; in short: as §3
[15] = test system: MDA-MB-231; assay: Antimetastatic activity against human MDA-MB-231 cells assessed as inhibition of cell migration after 24 hrs by wound healing assay; type: functional, cell-based; settings: for pIC50: MDA-MB-231, 24 h
In short: (§4)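 Cells grown at 37 °C in complete RPMI 1640 to 80–90% confluence, then serum-starved 12 h. Monolayer scraped with pipette tip, washed twice with PBS, refed complete RPMI 1640 with compound (0.5 or 0.05 uM per legend). Incubated 24 h at 37 °C, then fixed and photographed. Migrated cells counted manually, inhibition expressed relative to untreated (100%). Three independent experiments, 95% CI.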

[16] = test system: MDA-MB-231; assay: Antimetastatic activity against luciferase-labeled human MDA-MB-231 cells xenografted in ip dosed nude mouse assessed as reduction in development of lung metastasis administered 1 week prior to tumor implantation measured after 21 days by bioluminescence assay; type: functional, organism-based; in short: as §3
[17] = test system: MDA-MB-231; assay: Antimetastatic activity against human MDA-MB-231 cells assessed as inhibition of cell migration at 0.5 uM after 24 hrs by wound healing assay; type: functional, cell-based; in short: as §4

| pIC50 [1] | pIC50 [2] | SMILES | further results |
| --- | --- | --- | --- |
| < 4.30 | < 4.30 | COc1ccccc1N1C(=O)CSC1Cc1ccccc1 (stereo not drawn) |  |
| < 4.30 | < 4.30 | COc1cccc(C2SCC(=O)N2c2ccccc2OC)c1 (stereo not drawn) |  |
| 4.86 | 5.09 | COc1ccccc1N1C(=O)CSC1c1cccc(Cl)c1 (stereo not drawn) |  |
| 4.37 | 4.95 | COc1ccccc1N1C(=O)CSC1c1cccc([N+](=O)[O-])c1 (stereo not drawn) |  |
| 6.64 | 6.68 | COc1ccccc1N1C(=O)CSC1c1cccc(C(=O)NCCc2ccc(Br)cc2)c1 (stereo not drawn) | Activity [3]: 48.34%; Activity [4]: Toxic; Activity [5]: Non-toxic; Activity [6]: Active; Activity [7]: inactive; pIC50 [8]: 8.00; inhibition [8]: Dose-dependent effect; Activity [9]: Active; Activity [10]: 96.5%; Activity [11]: inactive; Activity [12]: 42.4%; Activity [13]: tde; Activity [14]: Active; pIC50 [15]: > 7.30; Activity [16]: Dose-dependent effect |
| 4.86 | 5.07 | COc1ccccc1N1C(=O)CSC1c1cccc(C(=O)NCCc2ccccc2Br)c1 (stereo not drawn) |  |
| < 4.30 | < 4.30 | COc1ccccc1N1C(=O)CSC1c1cccc(C(=O)O)c1 (stereo not drawn) |  |
| < 4.30 | < 4.30 | O=C1CSC(c2cccc(Br)c2)N1c1ccc(O)cc1 (stereo not drawn) |  |
| 5.87 | 6.33 | COc1ccccc1N1C(=O)CSC1c1cccc(C(=O)NCCc2ccc(F)cc2)c1 (stereo not drawn) |  |
| < 4.60 | 5.30 | COc1ccccc1N1C(=O)CSC1c1cccc(C(=O)NCc2ccccc2)c1 (stereo not drawn) |  |
| < 4.30 | 4.36 | O=C1CSC(c2cccc(Br)c2)N1c1cccc([N+](=O)[O-])c1 (stereo not drawn) |  |
| < 4.30 | 4.42 | CN(C)c1ccccc1N1C(=O)CSC1c1cccc(Br)c1 (stereo not drawn) |  |
| < 4.30 | < 4.30 | COc1ccccc1N1C(=O)CSC1c1cccc(F)c1 (stereo not drawn) |  |
| < 4.30 | < 4.30 | O=C1CSC(c2cccc(Br)c2)N1c1nccs1 (stereo not drawn) |  |
| 4.57 | 5.00 | O=C1CSC(c2cccc(Br)c2)N1c1cc(Cl)ccc1O (stereo not drawn) | inhibition [17]: inactive |
| 4.32 | < 4.30 | COc1cccc(N2C(=O)CSC2c2cccc(Br)c2)c1 (stereo not drawn) |  |
| < 4.30 | 4.31 | COc1ccccc1N1C(=O)CSC1c1ccc(Br)cc1 (stereo not drawn) |  |
| < 4.30 | < 4.30 | COc1ccccc1N1C(=O)CSC1c1ccncc1 (stereo not drawn) |  |
| < 4.30 | < 4.30 | O=C1CSC(c2cccc(Br)c2)N1c1ncccn1 (stereo not drawn) |  |
| 4.91 | 4.50 | COc1ccccc1N1C(=O)CSC1c1cccc(C(=O)NCCCc2ccccc2)c1 (stereo not drawn) |  |
| 5.75 | 6.14 | COc1ccccc1N1C(=O)CSC1c1cccc(C(=O)NCCc2ccc(O)cc2)c1 (stereo not drawn) | inhibition [15]: Active |
| < 4.60 | 6.02 | COc1ccccc1N1C(=O)CSC1c1cccc(C(=O)NCCc2ccccc2)c1 (stereo not drawn) | inhibition [15]: Active |

| pIC50 [1] | pIC50 [2] | SMILES | further results |
| --- | --- | --- | --- |
| < 4.30 | 4.65 | CNc1ccccc1N1C(=O)CSC1c1cccc(Br)c1 (stereo not drawn) |  |
| 6.74 | 6.80 | COc1ccccc1N1C(=O)CSC1c1cccc(C(=O)NCCc2ccc(Cl)cc2)c1 (stereo not drawn) | pIC50 [8]: 8.00; inhibition [8]: Dose-dependent effect; pIC50 [15]: > 7.30 |
| 5.34 | 5.73 | COc1ccccc1N1C(=O)CSC1c1cccc(Br)c1 (stereo not drawn) |  |
| < 4.30 | < 4.30 | C=CCN(CC=C)C(=O)c1cccc(C2SCC(=O)N2c2ccccc2OC)c1 (stereo not drawn) |  |
| < 4.30 | < 4.30 | COc1ccccc1N1C(=O)CSC1c1cccs1 (stereo not drawn) |  |
| < 4.30 | < 4.30 | COc1ccccc1N1C(=O)CSC1c1ccccc1 (stereo not drawn) |  |
| 4.77 | 4.83 | COc1ccc(N2C(=O)CSC2c2cccc(Br)c2)c(OC)c1 (stereo not drawn) |  |
| < 4.30 | < 4.30 | COc1ccccc1N1C(=O)CSC1c1ccc2ccccc2n1 (stereo not drawn) |  |
| 4.64 | 6.54 | COC(=O)c1cccc(C2SCC(=O)N2c2ccccc2OC)c1 (stereo not drawn) |  |
| < 4.30 | < 4.30 | CCN(CC)C(=O)c1cccc(C2SCC(=O)N2c2ccccc2OC)c1 (stereo not drawn) |  |
| 4.75 | 4.43 | O=C1CSC(c2cccc(Br)c2)N1c1cccc(O)c1 (stereo not drawn) |  |
| < 4.60 | < 4.60 | COc1ccccc1N1C(=O)CSC1c1cccc(C(=O)Nc2ccccc2)c1 (stereo not drawn) |  |
| < 4.30 | 4.50 | COc1ccccc1N1C(=O)CSC1c1ccccc1Br (stereo not drawn) |  |
| 4.49 | 4.86 | O=C1CSC(c2cccc(Br)c2)N1c1ccccc1O (stereo not drawn) |  |
| 4.74 | 5.05 | CCOc1ccc(N2C(=O)CSC2c2cccc(Br)c2)cc1 (stereo not drawn) |  |
| < 4.30 | < 4.30 | COc1ccccc1N1C(=O)CSC1c1cccc(C(=O)N2CCCCC2)c1 (stereo not drawn) |  |
| 7.30 | 6.89 | COc1ccc(CCNC(=O)c2cccc(C3SCC(=O)N3c3ccccc3OC)c2)cc1 (stereo not drawn) | inhibition [15]: Active |
| < 4.30 | 4.84 | COc1ccccc1N1C(=O)CSC1c1cccc(CBr)c1 (stereo not drawn) |  |
| < 4.30 | < 4.30 | O=C1CSC(c2cccc(Br)c2)N1c1ccccc1 (stereo not drawn) |  |
| < 4.30 | < 4.30 | COc1ccccc1N1C(=O)CSC1c1cccc(O)c1 (stereo not drawn) |  |
| < 4.30 | 4.68 | O=C1CSC(c2cccc(Br)c2)N1CCc1ccccc1 (stereo not drawn) |  |
